Data published in ChEMBL document CHEMBL1131106, “Synthesis and characterization of heteroarotinoids demonstrate structure specificity relationships” (J Med Chem, 1998).

Legend:
[1] = biological target: T1, Retinoic acid receptor RXR-alpha (Homo sapiens, UniProt P19793); experiment: Transcriptional activation in CV-1 cells expressing RXR-alpha receptor;not active
T1 sequence (P19793 whole entry): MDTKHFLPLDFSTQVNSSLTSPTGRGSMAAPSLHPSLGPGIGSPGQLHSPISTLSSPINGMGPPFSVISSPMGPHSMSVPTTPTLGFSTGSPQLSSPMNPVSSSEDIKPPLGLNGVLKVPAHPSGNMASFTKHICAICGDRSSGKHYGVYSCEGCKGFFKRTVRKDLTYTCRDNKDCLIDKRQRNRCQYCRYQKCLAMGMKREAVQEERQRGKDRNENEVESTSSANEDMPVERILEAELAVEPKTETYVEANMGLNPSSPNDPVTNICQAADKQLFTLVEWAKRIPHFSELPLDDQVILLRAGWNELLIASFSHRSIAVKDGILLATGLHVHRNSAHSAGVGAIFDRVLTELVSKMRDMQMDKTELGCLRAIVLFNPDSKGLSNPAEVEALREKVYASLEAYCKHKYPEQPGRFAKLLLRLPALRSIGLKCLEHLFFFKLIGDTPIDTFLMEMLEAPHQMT

[2] = biological target: T2, Retinoic acid receptor alpha (Homo sapiens, UniProt P10276); experiment: Transcriptional activation in CV-1 cells expressing RAR-alpha receptor; type: cell-based
T2 sequence (P10276 whole entry): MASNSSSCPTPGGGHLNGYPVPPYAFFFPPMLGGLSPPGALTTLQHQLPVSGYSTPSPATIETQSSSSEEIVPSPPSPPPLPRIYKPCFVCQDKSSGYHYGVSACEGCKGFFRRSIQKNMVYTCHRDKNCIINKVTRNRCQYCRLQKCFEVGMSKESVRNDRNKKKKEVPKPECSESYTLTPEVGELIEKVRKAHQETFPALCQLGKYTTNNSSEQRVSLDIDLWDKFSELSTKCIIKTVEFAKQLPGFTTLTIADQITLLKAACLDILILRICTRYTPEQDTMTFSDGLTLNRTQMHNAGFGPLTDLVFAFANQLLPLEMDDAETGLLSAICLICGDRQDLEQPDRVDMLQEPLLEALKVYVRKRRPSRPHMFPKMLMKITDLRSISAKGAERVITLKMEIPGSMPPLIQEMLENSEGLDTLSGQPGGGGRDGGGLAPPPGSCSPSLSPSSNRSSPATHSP
Method in brief: (§1)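 CV-1 cells co-transfected by calcium phosphate with receptor expression plasmid, luciferase reporter MTV-TREp-LUC (two TRE-palindromic copies; RAR assays), β-galactosidase internal control plasmid and pGEM carrier. Incubated 40 h with or without various retinoid concentrations. Luciferase read in extracts, normalized to β-galactosidase. Triplicate. Activity normalized to 9-cis-retinoic acid; EC50 = concentration giving 50% maximal response.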

[3] = biological target: T3, Retinoic acid receptor beta (Homo sapiens, UniProt P10826); experiment: Transcriptional activation in CV-1 cells expressing RAR-beta receptor; type: cell-based
T3 sequence (P10826 whole entry): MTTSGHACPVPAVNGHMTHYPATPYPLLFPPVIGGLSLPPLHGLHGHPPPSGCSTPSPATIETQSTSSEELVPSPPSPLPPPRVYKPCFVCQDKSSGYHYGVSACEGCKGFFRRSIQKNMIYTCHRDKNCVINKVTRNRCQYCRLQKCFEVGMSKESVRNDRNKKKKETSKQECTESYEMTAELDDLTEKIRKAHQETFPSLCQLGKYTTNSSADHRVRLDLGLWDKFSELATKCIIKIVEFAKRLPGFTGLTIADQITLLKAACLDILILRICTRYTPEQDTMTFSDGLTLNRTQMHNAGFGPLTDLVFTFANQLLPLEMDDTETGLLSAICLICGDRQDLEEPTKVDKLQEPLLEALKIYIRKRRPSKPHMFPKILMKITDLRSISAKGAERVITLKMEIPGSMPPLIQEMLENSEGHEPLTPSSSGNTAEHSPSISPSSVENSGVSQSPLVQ
Method in brief: as §1

[4] = biological target: T4, Retinoic acid receptor gamma (Homo sapiens, UniProt P13631); experiment: Transcriptional activation in CV-1 cells expressing RAR-gamma receptor; type: cell-based
T4 sequence (P13631 whole entry): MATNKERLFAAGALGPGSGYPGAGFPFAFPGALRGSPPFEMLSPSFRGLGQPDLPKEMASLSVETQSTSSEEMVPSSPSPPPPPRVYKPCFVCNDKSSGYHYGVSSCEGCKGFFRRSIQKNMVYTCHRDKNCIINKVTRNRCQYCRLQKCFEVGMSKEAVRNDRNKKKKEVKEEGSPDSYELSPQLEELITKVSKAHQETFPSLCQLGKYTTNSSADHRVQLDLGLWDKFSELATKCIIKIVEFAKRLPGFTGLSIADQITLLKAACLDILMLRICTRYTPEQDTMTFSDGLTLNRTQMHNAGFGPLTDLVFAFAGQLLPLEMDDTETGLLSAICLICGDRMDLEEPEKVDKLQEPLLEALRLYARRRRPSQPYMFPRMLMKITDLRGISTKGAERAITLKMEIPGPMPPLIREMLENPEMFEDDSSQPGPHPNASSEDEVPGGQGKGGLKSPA
Method in brief: as §1

[5] = biological target: T1, Retinoic acid receptor RXR-alpha; experiment: Transcriptional activation in CV-1 cells expressing RXR-alpha receptor
[6] = biological target: T2, Retinoic acid receptor alpha; experiment: Transcriptional activation in CV-1 cells expressing RAR-alpha receptor; Not active; type: cell-based
Method in brief: as §1

C/C(=C\c1ccc(C(=O)O)cc1)c1ccc2c(c1)C(C)(C)CS2
EC50 [1]: Not Active | EC50 [2]: 420 nM | EC50 [3]: 18 nM | EC50 [4]: 30 nM

C/C(=C\c1ccc(C(=O)O)cc1)c1ccc2c(c1)C(C)(C)CO2
EC50 [1]: Not Active | EC50 [2]: 2300 nM | EC50 [3]: 320 nM | EC50 [4]: 460 nM

COC(=O)c1ccc(/C=C(\C)c2ccc3c(c2)C(C)(C)CCS3)cc1
EC50 [1]: Not Active | EC50 [2]: 620 nM | EC50 [3]: 110 nM | EC50 [4]: 84 nM

C/C(=C\c1ccc(C(=O)O)cc1)c1ccc2c(c1)C(C)(C)CCO2
EC50 [1]: Not Active | EC50 [2]: 1100 nM | EC50 [3]: 190 nM | EC50 [4]: 200 nM

CC(/C=C/C=C(\C)c1ccc2c(c1)C(C)(C)CS2)=C\C(=O)O
EC50 [5]: 2600 nM | EC50 [2]: 1000 nM | EC50 [3]: 1200 nM | EC50 [4]: 8 nM

CC(/C=C/C=C(\C)c1ccc2c(c1)C(C)(C)CO2)=C\C(=O)O
EC50 [5]: 2800 nM | EC50 [2]: 800 nM | EC50 [3]: 770 nM | EC50 [4]: 230 nM

CC(/C=C/C=C(\C)c1ccc2c(c1)C(C)(C)CCS2)=C\C(=O)O
EC50 [5]: 2700 nM | EC50 [2]: 1400 nM | EC50 [3]: 43 nM | EC50 [4]: 12 nM

COC(=O)c1ccc(/C=C(\C)c2ccc3c(c2)C(C)(C)CCO3)cc1
EC50 [1]: Not Active | EC50 [2]: 1100 nM | EC50 [3]: 140 nM | EC50 [4]: 330 nM

CC(/C=C/C=C(\C)c1ccc2c(c1)C(C)(C)CCO2)=C\C(=O)O
EC50 [5]: 2800 nM | EC50 [2]: 740 nM | EC50 [3]: 72 nM | EC50 [4]: 39 nM

COC(=O)c1ccc(/C=C(\C)c2ccc3c(c2)C(C)(C)CO3)cc1
EC50 [1]: Not Active | EC50 [6]: Not Active | EC50 [3]: 430 nM | EC50 [4]: 400 nM
